Active and inactive are the calls of the source. No cut-off for these calls is given here.
Columns and labels:
human MDR1 = assay: Permeability across apical to basolateral side in MDCK cells transfected with human MDR1 at 5 uM by LC-MS/MS analysis; details: dog
[1] = Ratio of unbound AUC in brain to plasma of […] rat at 0.4 or 1 mg/kg, iv and 1 or 5 mg/kg, po; format: ADME, organism-based
Summary of the method: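 Rat PK: iv dosing at 0.4 or 1 mg/kg as a 60% PEG solution and oral dosing at 1 or 5 mg/kg as an aqueous suspension in 1% methylcellulose. The ratio is unbound brain AUC over unbound plasma AUC. Unbound clearance was taken as CL/fu, where fu is the fraction unbound in plasma.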

[2] = Half life in […] rat at 0.4 or 1 mg/kg, iv and 1 or 5 mg/kg, po; format: ADME, organism-based; details: in vivo
Summary of the method: (§1)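 Rat PK used iv dosing at 0.4 or 1 mg/kg in 60% PEG solution and po dosing at 1 or 5 mg/kg as an aqueous 1% methylcellulose suspension. Free clearance is CL/fu, where fu is the fraction unbound in plasma.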

Rattus norvegicus = assay: Free clearance in […] rat at 0.4 or 1 mg/kg, iv and 1 or 5 mg/kg, po; format: ADME, organism-based; details: in vivo; summary of the method: as §1
[3] = Volume of distribution at steady state in […] rat at 0.4 or 1 mg/kg, iv and 1 or 5 mg/kg, po; format: ADME, organism-based; details: in vivo, read-out: Vdss
Summary of the method: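 Rat PK: iv dosing at 0.4 or 1 mg/kg as a 60% PEG solution, po dosing at 1 or 5 mg/kg as an aqueous suspension with 1% methylcellulose.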

[4] = biological target: c-Jun N-terminal kinase, JNK (Homo sapiens) (UniProt P45983+P53779+P45984); assay: Inhibition of Myc CA-JNK (unknown origin) transfected in HEK293 cells assessed as reduction of phosphorylation of c-Jun at 10 uM incubated for 5 hrs measured by Western blot analysis; format: cell-based
Summary of the method: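 HEK293 cells were transfected with constitutively active JNK 24 h before compound treatment. Cells were then exposed to compound for 5 h.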

[5] = biological target: Dual specificity mitogen-activated protein kinase kinase 1 (Homo sapiens) (UniProt Q02750); assay: Inhibition of MEK1 (unknown origin) at 1 uM by FRET method
Summary of the method: (§2)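 SelectScreen panel of 58 kinases, each tested at a single 1 µM compound concentration. Read-out was Z′-LYTE FRET of labeled peptide phosphorylation, run by the vendor's protocols, reported as percent inhibition.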

[6] = biological target: Hepatocyte growth factor receptor (Homo sapiens) (UniProt P08581); assay: Inhibition of Met (unknown origin) at 1 uM by FRET method
Summary of the method: (§3)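 Single-point screen at 1 uM against a panel of 58 representative kinases. Readout was labeled-peptide phosphorylation by FRET (Z′-LYTE), using the vendor's protocols.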

[7] = biological target: Serine/threonine-protein kinase PAK 4 (Homo sapiens) (UniProt O96013); assay: Inhibition of PAK4 (unknown origin) at 1 uM by FRET method; summary of the method: as §3
[8] = biological target: Serine/threonine-protein kinase pim-1 (Homo sapiens) (UniProt P11309); assay: Inhibition of PIM1 (unknown origin) at 1 uM by FRET method; summary of the method: as §3
[9] = biological target: cAMP-dependent protein kinase (PKA) (Homo sapiens) (UniProt P22694+P17612+P22612); assay: Inhibition of PKA (unknown origin) at 1 uM by FRET method; format: protein assay; summary of the method: as §3
[10] = biological target: 5'-AMP-activated protein kinase catalytic subunit alpha-1 (Homo sapiens) (UniProt Q13131); assay: Inhibition of PRKAA1 (unknown origin) at 1 uM by FRET method; summary of the method: as §3
[11] = biological target: Non-receptor tyrosine-protein kinase TYK2 (Homo sapiens) (UniProt P29597); assay: Inhibition of TYK2 (unknown origin) at 1 uM by FRET method; summary of the method: as §3
[12] = biological target: Tyrosine-protein kinase ABL1 (Homo sapiens) (UniProt P00519); assay: Inhibition of Abl (unknown origin) at 1 uM by FRET method; summary of the method: as §2
[13] = biological target: Activin receptor type-1B (Homo sapiens) (UniProt P36896); assay: Inhibition of ACVR1B (unknown origin) at 1 uM by FRET method; summary of the method: as §2
[14] = biological target: RAC-alpha serine/threonine-protein kinase (Homo sapiens) (UniProt P31749); assay: Inhibition of AKT1 (unknown origin) at 1 uM by FRET method; summary of the method: as §2
[15] = biological target: Myotonin-protein kinase (Homo sapiens) (UniProt Q09013); assay: Inhibition of DMPK (unknown origin) at 1 uM by FRET method; summary of the method: as §2
[16] = biological target: Dual specificity tyrosine-phosphorylation-regulated kinase 3 (Homo sapiens) (UniProt O43781); assay: Inhibition of DYRK3 (unknown origin) at 1 uM by FRET method; summary of the method: as §2
[17] = biological target: Receptor tyrosine-protein kinase erbB-2 (Homo sapiens) (UniProt P04626); assay: Inhibition of ErbB2 (unknown origin) at 1 uM by FRET method; summary of the method: as §2
[18] = biological target: Mast/stem cell growth factor receptor Kit (Homo sapiens, UniProt P10721); assay: Inhibition of Kit (unknown origin) at 1 uM by FRET method; summary of the method: as §2
[19] = biological target: Glycogen synthase kinase-3 beta (Homo sapiens, UniProt P49841); assay: Inhibition of GSK3beta (unknown origin) by FRET method
[20] = biological target: Mitogen-activated protein kinase 10 (Homo sapiens, UniProt P53779); assay: Inhibition of JNK3 (unknown origin) by FRET method
Summary of the method: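 JNK1, JNK2 and JNK3 IC50 values came from a 10-point dose–response enzymatic assay.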

[21] = biological target: Mitogen-activated protein kinase kinase kinase 10 (Homo sapiens, UniProt Q02779); assay: Inhibition of MLK2 (unknown origin) by FRET method
Summary of the method: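 Biochemical IC50 determination from a 10-point dose-response in an enzymatic Z′-LYTE assay. Labeled-peptide phosphorylation was read by FRET under the vendor's protocols.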

[22] = Tmax in mouse at 50 mg/kg, po; format: ADME, organism-based; details: in vivo
Summary of the method: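 Mice were dosed orally at 50 mg/kg as a methylcellulose suspension. Exposure was sampled over 0–6 h, and free brain concentration was determined at 6 h.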

[23] = AUC (0 to 6 h) in mouse at 50 mg/kg, po; format: ADME, organism-based; parameters: dose 50 mg/kg, time < 6 hr, route oral; details: in vivo
Summary of the method: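 C57/Bl6 mice were given a single 50 mg/kg oral dose as an MCT suspension. Plasma was sampled over 0–6 h for Cmax, Tmax and AUC0–6h.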

Mus musculus = assay: Unbound fraction in brain in mouse at 50 mg/kg, po at 6 hr; format: ADME, organism-based; details: in vivo
[24] = biological target: Proto-oncogene tyrosine-protein kinase Src (Homo sapiens, UniProt P12931); details: 1 uM
[25] = biological target: Receptor-type tyrosine-protein kinase FLT3 (Homo sapiens) (UniProt P36888); details: 1 uM
[26] = biological target: Dual specificity mitogen-activated protein kinase kinase 7 (Homo sapiens, UniProt O14733); assay: Inhibition of MKK7 (unknown origin) using KFMMpTPYVVTR substrate incubated for 1 hr measured by MpTPpYV probe-based fluorescence polarization assay
Dual specificity mitogen-activated protein kinase kinase 7, sequence (O14733 whole entry): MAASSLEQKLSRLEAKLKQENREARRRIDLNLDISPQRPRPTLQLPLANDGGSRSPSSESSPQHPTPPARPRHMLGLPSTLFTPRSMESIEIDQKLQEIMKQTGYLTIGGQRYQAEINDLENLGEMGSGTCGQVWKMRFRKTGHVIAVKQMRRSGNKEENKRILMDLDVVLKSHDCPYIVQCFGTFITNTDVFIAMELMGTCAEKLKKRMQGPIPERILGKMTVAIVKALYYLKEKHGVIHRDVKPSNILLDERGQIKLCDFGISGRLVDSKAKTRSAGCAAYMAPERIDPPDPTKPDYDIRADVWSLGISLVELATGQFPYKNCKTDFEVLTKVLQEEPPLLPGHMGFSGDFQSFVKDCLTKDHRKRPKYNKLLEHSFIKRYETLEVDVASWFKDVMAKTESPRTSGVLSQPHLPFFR

Receptor-type tyrosine-protein kinase FLT3 (Homo sapiens), sequence (P36888 whole entry): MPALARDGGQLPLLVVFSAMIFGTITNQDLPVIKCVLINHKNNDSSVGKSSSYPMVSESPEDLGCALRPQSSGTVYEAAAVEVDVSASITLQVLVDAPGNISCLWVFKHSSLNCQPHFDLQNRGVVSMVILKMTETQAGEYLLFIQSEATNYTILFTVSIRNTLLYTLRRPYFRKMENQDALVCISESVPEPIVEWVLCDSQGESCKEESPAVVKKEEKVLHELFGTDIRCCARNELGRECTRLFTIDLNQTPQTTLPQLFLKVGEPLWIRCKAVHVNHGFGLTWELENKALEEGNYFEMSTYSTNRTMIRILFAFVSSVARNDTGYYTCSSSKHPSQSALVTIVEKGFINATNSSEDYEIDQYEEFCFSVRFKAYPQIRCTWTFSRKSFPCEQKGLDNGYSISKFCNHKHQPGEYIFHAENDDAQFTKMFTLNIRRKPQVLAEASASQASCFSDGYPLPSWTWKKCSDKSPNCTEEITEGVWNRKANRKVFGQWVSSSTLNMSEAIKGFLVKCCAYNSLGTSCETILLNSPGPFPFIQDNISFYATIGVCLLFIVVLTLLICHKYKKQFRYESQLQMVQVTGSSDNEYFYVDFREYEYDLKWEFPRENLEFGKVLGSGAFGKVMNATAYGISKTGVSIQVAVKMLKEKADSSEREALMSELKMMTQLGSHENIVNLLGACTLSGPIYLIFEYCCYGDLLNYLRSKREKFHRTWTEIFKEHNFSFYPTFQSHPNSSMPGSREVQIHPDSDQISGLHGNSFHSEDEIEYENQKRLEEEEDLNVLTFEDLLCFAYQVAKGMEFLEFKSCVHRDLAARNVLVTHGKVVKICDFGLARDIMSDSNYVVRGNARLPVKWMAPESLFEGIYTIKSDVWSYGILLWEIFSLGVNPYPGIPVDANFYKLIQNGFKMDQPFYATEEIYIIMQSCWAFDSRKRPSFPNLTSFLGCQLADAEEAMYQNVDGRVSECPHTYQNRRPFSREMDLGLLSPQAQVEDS
Dual specificity mitogen-activated protein kinase kinase 1 (Homo sapiens), sequence (Q02750 whole entry): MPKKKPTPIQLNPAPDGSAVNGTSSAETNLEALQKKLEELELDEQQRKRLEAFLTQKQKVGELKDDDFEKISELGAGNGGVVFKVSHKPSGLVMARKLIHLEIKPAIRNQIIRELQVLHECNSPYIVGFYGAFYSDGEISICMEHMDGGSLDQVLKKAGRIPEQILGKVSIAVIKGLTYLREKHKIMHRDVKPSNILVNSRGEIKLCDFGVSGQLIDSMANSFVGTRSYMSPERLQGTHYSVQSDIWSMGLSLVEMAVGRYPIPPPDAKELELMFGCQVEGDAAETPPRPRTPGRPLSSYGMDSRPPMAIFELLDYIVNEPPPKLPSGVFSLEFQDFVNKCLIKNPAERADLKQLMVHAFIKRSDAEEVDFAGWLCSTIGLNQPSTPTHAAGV
Mitogen-activated protein kinase kinase kinase 10, sequence (Q02779 whole entry): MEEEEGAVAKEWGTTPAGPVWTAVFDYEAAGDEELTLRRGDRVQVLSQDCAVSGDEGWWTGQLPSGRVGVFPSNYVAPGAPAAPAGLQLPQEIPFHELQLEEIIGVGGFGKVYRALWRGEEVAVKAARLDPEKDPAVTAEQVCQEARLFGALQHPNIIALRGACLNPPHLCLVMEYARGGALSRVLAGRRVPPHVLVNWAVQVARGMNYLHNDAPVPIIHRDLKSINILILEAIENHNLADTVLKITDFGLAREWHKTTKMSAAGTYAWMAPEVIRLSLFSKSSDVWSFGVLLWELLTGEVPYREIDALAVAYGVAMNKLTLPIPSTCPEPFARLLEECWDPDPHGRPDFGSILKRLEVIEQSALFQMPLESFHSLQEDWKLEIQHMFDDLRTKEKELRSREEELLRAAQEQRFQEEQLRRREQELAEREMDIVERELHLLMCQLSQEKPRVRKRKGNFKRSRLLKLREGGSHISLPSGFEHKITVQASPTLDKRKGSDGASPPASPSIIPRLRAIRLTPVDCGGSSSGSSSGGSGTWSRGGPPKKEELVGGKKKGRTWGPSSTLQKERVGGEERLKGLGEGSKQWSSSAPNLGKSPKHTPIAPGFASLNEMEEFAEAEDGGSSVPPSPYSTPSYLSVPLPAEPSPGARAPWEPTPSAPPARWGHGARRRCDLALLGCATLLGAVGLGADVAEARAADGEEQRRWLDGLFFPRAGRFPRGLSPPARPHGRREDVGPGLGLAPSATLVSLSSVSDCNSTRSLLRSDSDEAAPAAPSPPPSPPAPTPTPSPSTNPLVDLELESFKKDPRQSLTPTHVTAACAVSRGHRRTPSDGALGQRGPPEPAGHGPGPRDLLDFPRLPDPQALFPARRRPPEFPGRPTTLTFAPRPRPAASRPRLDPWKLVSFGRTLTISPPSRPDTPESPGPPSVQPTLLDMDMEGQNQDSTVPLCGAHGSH
Hepatocyte growth factor receptor (Homo sapiens), sequence (P08581 whole entry): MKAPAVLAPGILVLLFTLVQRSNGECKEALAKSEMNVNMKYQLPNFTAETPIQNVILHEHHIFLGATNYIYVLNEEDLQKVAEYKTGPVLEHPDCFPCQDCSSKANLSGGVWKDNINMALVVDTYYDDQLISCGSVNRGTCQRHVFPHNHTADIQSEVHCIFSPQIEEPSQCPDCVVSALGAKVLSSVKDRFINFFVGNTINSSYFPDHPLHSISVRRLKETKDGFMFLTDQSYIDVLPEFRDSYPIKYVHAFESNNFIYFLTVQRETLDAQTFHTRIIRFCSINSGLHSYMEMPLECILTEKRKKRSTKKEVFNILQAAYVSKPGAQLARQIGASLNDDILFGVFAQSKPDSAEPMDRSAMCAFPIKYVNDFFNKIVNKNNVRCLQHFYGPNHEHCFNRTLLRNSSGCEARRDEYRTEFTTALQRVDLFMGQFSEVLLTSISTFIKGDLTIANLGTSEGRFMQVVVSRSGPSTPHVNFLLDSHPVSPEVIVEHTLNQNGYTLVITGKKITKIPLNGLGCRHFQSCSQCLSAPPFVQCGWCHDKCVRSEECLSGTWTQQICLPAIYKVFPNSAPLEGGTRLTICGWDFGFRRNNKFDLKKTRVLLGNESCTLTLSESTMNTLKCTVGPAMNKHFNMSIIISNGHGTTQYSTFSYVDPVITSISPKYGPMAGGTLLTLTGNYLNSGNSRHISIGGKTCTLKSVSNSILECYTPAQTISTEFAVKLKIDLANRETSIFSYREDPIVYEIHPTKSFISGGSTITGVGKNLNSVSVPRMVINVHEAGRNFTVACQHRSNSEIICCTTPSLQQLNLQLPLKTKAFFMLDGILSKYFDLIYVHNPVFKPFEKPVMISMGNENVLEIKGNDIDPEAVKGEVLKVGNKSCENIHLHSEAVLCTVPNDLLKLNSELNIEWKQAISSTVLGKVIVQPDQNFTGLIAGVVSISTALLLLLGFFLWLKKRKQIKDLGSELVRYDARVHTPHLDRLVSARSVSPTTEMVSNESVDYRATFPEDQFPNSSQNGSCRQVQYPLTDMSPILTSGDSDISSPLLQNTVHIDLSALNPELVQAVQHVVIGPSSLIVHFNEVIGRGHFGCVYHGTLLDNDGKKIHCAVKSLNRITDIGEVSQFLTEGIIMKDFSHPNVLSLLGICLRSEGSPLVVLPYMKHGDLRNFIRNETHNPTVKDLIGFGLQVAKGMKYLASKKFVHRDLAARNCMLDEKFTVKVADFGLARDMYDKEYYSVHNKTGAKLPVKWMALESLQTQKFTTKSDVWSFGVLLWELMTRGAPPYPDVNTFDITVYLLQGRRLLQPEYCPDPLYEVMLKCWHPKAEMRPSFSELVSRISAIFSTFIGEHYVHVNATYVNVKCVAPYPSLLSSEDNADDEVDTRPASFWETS
Glycogen synthase kinase-3 beta, sequence (P49841 whole entry): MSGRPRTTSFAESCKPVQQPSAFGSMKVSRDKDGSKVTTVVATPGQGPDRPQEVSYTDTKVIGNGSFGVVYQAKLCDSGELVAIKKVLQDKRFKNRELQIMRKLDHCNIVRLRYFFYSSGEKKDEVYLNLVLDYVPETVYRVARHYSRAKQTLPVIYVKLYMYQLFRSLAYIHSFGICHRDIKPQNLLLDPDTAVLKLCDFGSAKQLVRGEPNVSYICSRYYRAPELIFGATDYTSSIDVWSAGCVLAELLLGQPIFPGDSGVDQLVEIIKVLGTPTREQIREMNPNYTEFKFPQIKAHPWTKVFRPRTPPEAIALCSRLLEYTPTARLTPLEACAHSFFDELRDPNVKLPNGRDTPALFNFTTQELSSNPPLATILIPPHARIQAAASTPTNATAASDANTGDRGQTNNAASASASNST
RAC-alpha serine/threonine-protein kinase (Homo sapiens), sequence (P31749 whole entry): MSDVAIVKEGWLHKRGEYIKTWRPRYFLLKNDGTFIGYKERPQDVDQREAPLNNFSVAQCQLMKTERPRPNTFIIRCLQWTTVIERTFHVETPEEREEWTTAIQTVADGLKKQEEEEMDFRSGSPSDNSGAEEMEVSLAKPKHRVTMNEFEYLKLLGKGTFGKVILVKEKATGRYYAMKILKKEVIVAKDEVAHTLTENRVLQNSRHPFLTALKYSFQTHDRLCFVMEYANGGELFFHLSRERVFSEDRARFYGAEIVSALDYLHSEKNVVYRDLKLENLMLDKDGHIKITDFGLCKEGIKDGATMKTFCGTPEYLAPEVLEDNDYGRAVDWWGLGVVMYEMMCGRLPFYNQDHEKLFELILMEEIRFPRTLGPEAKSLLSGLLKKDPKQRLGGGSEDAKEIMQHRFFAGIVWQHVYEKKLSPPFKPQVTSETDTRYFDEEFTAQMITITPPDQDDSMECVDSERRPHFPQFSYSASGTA

N#Cc1ccnc(Nc2cc(C3CCN(C4COC4)CC3)n(C3CCCC3)n2)c1
Papp A→B at 5 µM (human MDR1): 8.8 ×10⁻⁶ cm/s | Kp uu [1]: 0.35 | half-life [2]: 102 min | CL free (Rattus norvegicus): 327 mL/min/kg | Vd [3]: 4.4 L/kg | inhibition [4]: inactive | inhibition [5]: 4% | inhibition [6]: 23.4% | inhibition [7]: 48% | inhibition [8]: 6.6% | inhibition [9]: 4% | inhibition [10]: 1.8% | inhibition [11]: 25.6% | inhibition [12]: 8.4% | inhibition [13]: 7.1% | inhibition [14]: -3.6% | inhibition [15]: 12% | inhibition [16]: 0.3% | inhibition [17]: 1% | inhibition [18]: 56% | IC50 [19]: 682 nM | IC50 [20]: 2100 nM | IC50 [21]: > 10 µM | Tmax [22]: 15 min | AUC(0-t) at 6 h [23]: 15.8 µM·h | Drug uptake(free) (Mus musculus): 0.05 µM | inhibition [24]: 55.4% | inhibition [25]: 65.4% | IC50 [26]: > 5 µM
